NR2E3 ag-1 = NR2E3 agonists in two-hybrid cells, primary screen, cell-based, luminescence, CHO-S, Gal4-NCOR/VP16-NR2E3. Photoreceptor-specific nuclear receptor (Homo sapiens), Q9Y5X4. luciferase. inhibition of corepressor binding, % at 3.98 µM. 360,000 tested, 0.35% active. AID 602229, 2012;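 active = inhibition above the mean of all tested compounds plus 3 SD, cut at about 70% in these data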;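 note: higher means lower luciferase signal from less NR2E3 corepressor binding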
Target sequence (Q9Y5X4 whole entry, looked up, the tested form may be a part): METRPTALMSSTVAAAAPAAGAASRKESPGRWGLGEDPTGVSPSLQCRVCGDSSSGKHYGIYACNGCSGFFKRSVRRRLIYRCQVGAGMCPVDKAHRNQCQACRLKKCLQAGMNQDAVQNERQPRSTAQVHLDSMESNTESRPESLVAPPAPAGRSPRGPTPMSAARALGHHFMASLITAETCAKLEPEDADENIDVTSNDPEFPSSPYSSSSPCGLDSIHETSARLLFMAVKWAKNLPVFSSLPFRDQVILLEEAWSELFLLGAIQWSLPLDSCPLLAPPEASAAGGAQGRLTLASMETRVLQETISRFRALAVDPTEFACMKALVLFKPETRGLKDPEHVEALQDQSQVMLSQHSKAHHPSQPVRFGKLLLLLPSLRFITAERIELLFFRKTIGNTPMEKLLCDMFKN
Rev-erbA mod = modulators of Rev-erb alpha DNA binding, primary screen, biochemical, FITC-DNA, fluorescence polarization, uHTS; Nuclear receptor subfamily 1 group D member 1 (Homo sapiens), P20393; Rev-erbα–FITC-DNA binding, 90 min; activity, % at 10 µM; 370,000 tested, 0.79% active;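 active = activity above about 14%, limit read from the data; passing the limit was not always enough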
rCAG binder = binders of r(CAG) RNA repeats, primary screen, biochemical, fluorescence; r(CAG) RNA repeat, TO-PRO-1 dye displacement fluorescence; inhibition, % at 3 µM; 370,000 tested, 1.3% active;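 active = inhibition above the plate cutoff, the mean of all test compounds on that plate plus 3 SD, cut at about 35% in these data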;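 note: higher means more dye released from RNA so lower well fluorescence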
PG9 Ab binder = binders of HIV-1 gp120 antibody PG9, primary screen, biochemical, TR-FRET | HIV-1 gp120 / PG9 antibody interaction | inhibition, % at 6.7 µM | TR-FRET gp120-PG9 antibody binding | 360,000 tested, 0.43% active; in the data active = inhibition above about 8.5%
NR2E3 ag-2 = inhibitors of NR2E3-RetCOR corepressor binding, primary screen, NR2E3 agonist project, biochemical, TR-FRET, GST-NR2E3, biotin-RetCOR | inhibition of corepressor binding, % at 4.78 µM | Photoreceptor-specific nuclear receptor (Homo sapiens), Q9Y5X4 | 320,000 tested, 0.12% active | AID 2300, 2010 | 1536-well;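 active = percent inhibition above the cutoff of mean plus 3 SD of all tested compounds, set per screening campaign, cut at about 20% in these data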
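Material – GST-tagged NR2E3 plus biotinylated RetCOR corepressor · Quantity – NR2E3 fusion 1.35 nM · Times – 5 h incubation at 4 °C · Medium – pH 7.5 Tris-based buffer · Technique – TR-FRET, Eu(K)-anti-GST donor, streptavidin-D2 acceptor, ex 340, em 617/671 nm · Benchmarks – high control biotin, low control 0.6% DMSO · Format – 1536-well plates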
rCAG bind conf = small molecules binding CAG repeat RNA – biochemical, fluorescence, confirmation; shares compounds with rCAG binder; r(CAG) RNA repeat, TO-PRO-1 dye displacement fluorescence; inhibition, % at 3 µM; 4,300 tested, 70% active; AID 652065, 2013;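 active = inhibition above a per-plate cutoff, the mean inhibition of sample wells plus 3 SD, cut at about 35% in these data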;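 note: loss of TO-PRO-1 fluorescence as compound displaces dye from 1x1 AA loop RNA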
dCAG dye counter = displacement of TO-PRO-1 from CAG DNA duplex, counter-screen for rCAG RNA repeat binder project, biochemical, fluorescence, TO-PRO-1 dye, d(CAG) DNA oligo; shares compounds with rCAG binder; d(CAG) DNA oligo TO-PRO-1 dye displacement; inhibition, % at 3 µM; 4,300 tested, 94% active;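 active = inhibition above its plate's cutoff, the mean test-well inhibition plus 3 SD, cut at about 4.8% in these data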;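 note: hits displace the dye from DNA and so lower well fluorescence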
Numbers stand for hits; . = inactive; / = no result shown. Compounds with a hit are over-represented: about 2.6% of the library has one in this group of screens.

SMILES | NR2E3 ag-1 | Rev-erbA mod | rCAG binder | PG9 Ab binder | NR2E3 ag-2 | rCAG bind conf | dCAG dye counter
O=C(Nc1ccc(F)cc1)Nc1nnc(COc2ccccc2F)s1 | . | . | 63 | . | . | 38 | 27
Cc1ccc(S(=O)(=O)N(C)C)cc1NC(=O)CN1C(=O)NC2(CCc3ccccc32)C1=O (stereo not given) | . | . | . | . | / | / | /
O=C(Nc1cccc(Cl)c1)Nc1nnc(-c2ccncc2)s1 | 89.2 | . | 65.6 | . | . | 45.0 | 22.2
CCCCC[C@@H]1C=C(C(=O)O)[C@H](c2ccc(C)cc2)N1S(=O)(=O)c1ccc(C)cc1 | . | . | 74 | . | / | 53 | 18
Cc1noc(NS(=O)(=O)c2ccc(NC(=O)/C=C/c3ccccc3)cc2)c1C | . | . | 38.9 | . | / | 37.5 | 6.7
CCCCC[C@@H]1C=C(C(=O)O)[C@H](c2ccc(Cl)cc2)N1S(=O)(=O)c1ccc(C)cc1 | . | . | 79 | . | / | 64 | 28
CCCCN(C)c1c(C)nc2ccc(C(=O)N3CCN(C(C)=O)CC3)cn12 | . | . | . | . | / | / | /
CC1CCc2nc3ccc(S(=O)(=O)N4CCC(C(=O)NCc5ccccc5Cl)CC4)cc3c(C(=O)O)c2C1 (stereo not given) | . | . | 47 | . | . | 54 | 21
CCOc1cc(CC(=O)N[C@@H](CC(C)C)c2ccccc2N2CCCCC2)ccc1C(=O)O | . | . | 47 | . | . | 36 | 9.8
Cc1ccccc1NC(=O)C[C@H]1CC[C@H]2[C@@H](COc3ccc(NC(=O)Nc4ccccc4)cc3C(=O)N2C)O1 | / | . | . | / | / | / | /
Oc1ccc(C=NN=C2c3ccccc3-c3ccccc32)c(O)c1 | . | . | 49 | . | / | 49 | 32
Cc1ccc(NC(=O)CC2S/C(=N/N=C/c3c[nH]c4ccccc34)NC2=O)cc1 (stereo not given) | . | . | 47 | . | . | 64 | 23
CC(=O)NS(=O)(=O)c1ccc(NC(=O)/C=C/c2cn(-c3ccccc3)nc2-c2ccccc2)cc1 | . | . | 87 | . | . | 86 | 66
C=CCn1c(SCC(=O)NCc2ccco2)nc2sc(C)c(C)c2c1=O | . | . | . | . | . | / | /
Cc1ccc(CCNC(=O)C2CCN(S(=O)(=O)c3ccc4nc5c(c(C(=O)O)c4c3)CCCC5)CC2)cc1 | . | . | 50 | . | . | . | 9.0
COc1ccc(C(=O)NCCNc2nc3cc(C)cc(C)c3cc2C#N)c(OC)c1 | / | . | . | . | / | / | /
COc1ccc(CNc2cccc3[nH]c(C(F)(F)F)nc23)cc1OC | . | . | 44 | . | . | . | 9.4
O=C(O)c1ccc(CSc2nc(-c3ccccc3)cc(C(F)(F)F)n2)cc1 | . | . | 55 | . | . | 56 | 13
Cc1noc(NS(=O)(=O)c2ccc(NC(=O)c3oc4ccc(Cl)cc4c3C)cc2)c1C | . | . | 88 | . | . | 85 | 48
NC[C@@H]1O[C@H](O[C@@H]2[C@@H](CO)OC(O[C@@H]3[C@@H](O)[C@H](N)C[C@H](N)[C@H]3O[C@@H]3O[C@H](CN)[C@@H](O)[C@H](O)[C@H]3N)[C@@H]2O)[C@H](N)[C@@H](O)[C@@H]1O (stereo not given in full) | / | . | / | / | / | / | /
COc1ccc([C@H]2C[C@H](O)[C@@H](n3cc(C4CC4)nn3)CN2Cc2cccs2)cc1 | . | . | . | . | / | / | /
CC(=O)N1C[C@H]2CON(C)[C@H]2C[C@H]1c1cccc(N2CCOCC2)c1 | . | . | . | . | / | / | /
O=C(CCCN1C(=O)/C(=C/c2ccco2)SC1=S)Nc1cccc(C(=O)O)c1 | . | . | 68 | . | . | 45 | 17
O=C(Cn1cc(COc2ccc(Cl)c(Cl)c2)nn1)NS(=O)(=O)c1ccccc1OC(F)(F)F | . | . | 61.7 | . | / | 47.5 | 15.8
C[C@H](CO)N1C[C@H](C)[C@@H](CN(C)C(=O)Cc2ccccc2)OCc2cn(nn2)CCCC1=O | / | . | . | . | / | / | /
SMILES | NR2E3 ag-1 | Rev-erbA mod | rCAG binder | PG9 Ab binder | NR2E3 ag-2 | rCAG bind conf | dCAG dye counter
Cc1ccc(NC(=O)Nc2nnc(-c3ccncc3)s2)cc1C | . | . | 60.1 | . | . | 49.0 | 17.3
O=C(NN=C1CCN(Cc2ccccc2)CC1)c1cc2ccccc2cc1O | . | . | 52 | . | . | 57 | 30
C/C(=N\Nc1nc(-c2cc(C)ccc2C)cs1)c1cc2c(ccc3ccccc32)oc1=O | . | . | 47.1 | . | . | 45.2 | 23.2
CC1(C(=O)NS(=O)(=O)c2ccc(Cl)cc2)CCN1C(=O)Cc1ccccc1 (stereo not given) | . | . | . | . | / | / | /
COc1ccc(OC)c(NC(=O)CNC(=O)Cn2cnc3sc(C)cc3c2=O)c1 | . | . | . | . | . | / | /
Cc1cccc(NC2=Nc3ccccc3N3C2=Nc2c(c(C)nn2-c2ccccc2)C3c2ccc(O)c(O)c2)c1 (stereo not given) | . | . | 57.1 | . | . | 48.5 | 34.1
O=C(CNC(=O)c1cccc(-n2cnnn2)c1)Nc1ccc(F)c(F)c1 | . | . | . | . | . | / | /
COc1cc(CNc2ncnc3c2ncn3[C@H]2CN(CCc3ccccc3)C[C@@H](CO)O2)cc(OC)c1OC | . | . | . | . | / | / | /
CN(CC(=O)Nc1ccc(Cl)c(Cl)c1)CC(=O)N1CCc2ccccc21 | . | . | . | . | / | / | /
CCOC(=O)N(C)C[C@H]1OCc2cn(nn2)CCCC(=O)N([C@@H](C)CO)C[C@@H]1C | / | . | . | . | / | / | /
Cc1oc(-c2ccccc2)cc1C(=O)Nc1cccc(/C=C/C(=O)O)c1 | . | . | 47.0 | . | / | 39.0 | 9.0
CC(C)CC(C(=O)Nc1oc(-c2ccco2)c(-c2ccco2)c1C#N)N1C(=O)c2ccccc2C1=O (stereo not given) | . | . | 78 | . | . | 74 | 36
CC(C)C(=O)N(c1ccc2oc(=O)sc2c1)S(=O)(=O)c1cccs1 | . | . | . | . | . | / | /

Screens deposited in PubChem BioAssay by several laboratories.
